High-throughput results: PubChem BioAssay, several laboratories
Runt-CBFb FRET = blocks binding of human RUNX1 Runt domain to CBFb | Q01196+Q13951 | Cerulean-Runt/Venus-CBFb FRET ratio 530/480, 1 h | inhibition, % at 20 µM | 220,000 tested, 0.46% active;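 active = inhibition over about 50% at 20 µM in the single-dose screen, limit read from the data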;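 note: 0% = DMSO wells and 100% = excess unlabeled CBFb competitor control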
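test system = Cerulean-tagged RUNX1 Runt domain (FRET donor) fusion protein | reagent = Venus-CBFb binding partner, 100 nM | incubation = protein complex preformed 1 h, compound exposure 1 h, room temperature, dark | detection = FRET fluorescence | read-out basis = loss of energy transfer signal | controls = 5 µM unlabeled CBFb as full-inhibition high control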
RanGTP-Impb inh = inhibitors of RanGTP-importin-beta interaction, primary screen, biochemical, FRET, CFP-Ran, YFP-importin-beta, homogeneous; 300,000 tested, 1.1% active; cell-free CFP-Ran/YFP-importin-beta FRET ratio; inhibition, % (concentration not given with the values);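 active = more than half of the replicate wells show a fall in the fluorescence ratio signal beyond about 16%, limit read from the data, passing the limit was not always enough; inconclusive = exactly half of the replicate wells pass the set limit; inactive = fewer than half of replicates pass the limit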;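 note: 0% = DMSO wells and 100% = Ran loaded with GDP instead of GTP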
TNF death inh = TNF-alpha cell death inhibition in Jurkat FADD-/- cells | Jurkat FADD-/- TNF necroptosis rescue, ATP luminescence, 24 h; 0 = TNF only, 100 = no-TNF cells | activation (protection from cell death), % at 10 µM | AID 463075 | 220,000 tested, 0.068% active;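 active = activation, meaning protection from cell death, of at least 50% relative to plate controls; inactive = activation below 50%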;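 note: necroptosis triggered by 40 ng/mL TNF-alpha added together with compound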
Runt-SMMHC FRET = Runt domain-CBFb-SMMHC interaction inhibition | Cerulean-Runt/Venus-CBFb-SMMHC FRET ratio 530/480, 1 h | inhibition, % at 20 µM | 220,000 tested, 0.74% active | AID 1434;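 active = mean inhibition across duplicate retests at 20 µM reaching about 50%, limit read from the data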;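 note: 0% = DMSO wells and 100% = wells with excess untagged CBFb-SMMHC; inhibitors lower the FRET ratio by blocking Runt binding to CBFb-SMMHC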
zVAD death inh = blocks zVAD induced death of L929 cells; viability rescue, % at 10 µM; AID 1377; L929 zVAD necroptosis rescue, ATP luminescence, 24 h; with zVAD 60 µM; 220,000 tested, 0.38% active;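 active = activation, scaled between plate controls, above about 75%, limit read from the data; inactive = activation under that limit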;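 note: 0% = zVAD with DMSO and 100% = DMSO alone without zVAD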
Hck-Nef inh = human Hck-Nef kinase inhibition. P08631. Recombinant Hck-YEEI plus Nef, Z-Lyte FRET kinase assay. inhibition, % at 20 µM. 220,000 tested, 0.68% active. AID 463187;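 active = Hck-Nef kinase inhibition above about 50%, limit read from the data; inactive = inhibition below that limit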;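 note: 0% = DMSO with Hck plus Nef and 100% = Hck alone without Nef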
Target sequence (P08631 whole entry, looked up): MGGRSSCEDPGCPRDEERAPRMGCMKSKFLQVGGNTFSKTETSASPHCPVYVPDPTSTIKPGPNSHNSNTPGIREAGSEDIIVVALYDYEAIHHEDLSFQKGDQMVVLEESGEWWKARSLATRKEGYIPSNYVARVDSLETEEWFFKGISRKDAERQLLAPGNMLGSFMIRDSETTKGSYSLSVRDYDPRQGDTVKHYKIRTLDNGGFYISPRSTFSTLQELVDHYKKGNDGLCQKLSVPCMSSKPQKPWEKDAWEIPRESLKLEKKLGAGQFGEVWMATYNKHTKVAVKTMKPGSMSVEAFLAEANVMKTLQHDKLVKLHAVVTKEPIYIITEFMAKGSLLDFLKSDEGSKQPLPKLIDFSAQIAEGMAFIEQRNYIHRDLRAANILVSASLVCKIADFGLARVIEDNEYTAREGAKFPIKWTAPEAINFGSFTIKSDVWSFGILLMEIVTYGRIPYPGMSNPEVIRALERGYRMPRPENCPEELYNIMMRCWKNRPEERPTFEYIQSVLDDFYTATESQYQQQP
YIC counter = counter-screen for RanGTP-importin-beta inhibitors: YIC FRET probe | Purified YIC probe, intramolecular FRET ratio YFP/CFP | IC50, µM | AID 435026 | shares compounds with RanGTP-Impb inh | 1,000 tested, 40% active;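 active = fitted half-maximal inhibitory concentration no more than tenfold above the top dose tested; inconclusive = flat fit with 30 to 70% activity, or poor fit; inactive = half-maximal concentration beyond tenfold above the top dose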
Active calls of the source: *; u = inconclusive; x = no result shown. An excerpt weighted towards active compounds, which were near 2.1% of everything screened.

SMILES | Runt-CBFb FRET | RanGTP-Impb inh | TNF death inh | Runt-SMMHC FRET | zVAD death inh | Hck-Nef inh | YIC counter
CC(=O)c1c(N2CCN(C)CC2)nc(=S)n(-c2cc(C)ccc2C)c1C | 41.9 | 34.3* | 1.0 | 74.5* | 0.9 | -6.1 | >50
CCOc1cc(/C=C(\C#N)C(=O)Nc2ccccn2)ccc1O | x | 0.8 | x | x | x | x | x
Cc1cc(C)nc(-n2ncc3c2CC(c2cccc(Cl)c2)CC3=O)n1 (stereo unspecified) | -3.1 | 3.5 | -5.9 | 0.2 | -0.1 | 14.9 | x
O=C(c1ccco1)c1cc2c(ccc3ccccc32)oc1=O | 18.7 | 24.0* | -0.2 | 30.2 | 0.0 | -1.0 | 21.1*
Cc1ccc(OCC(=O)NNc2c3ccccc3nc3ccccc23)cc1 | 4.8 | 36.2* | -1.2 | 23.8 | 2.6 | 12.0 | >50
Cc1ccc(S(=O)(=O)CC(c2ccccc2)N2CCCCC2)cc1 (stereo unspecified) | -0.4 | 0.1 | 1.5 | -2.5 | 0.8 | -3.8 | x
Cc1ccccc1-n1ncc(C(C)NC(=O)c2ccco2)c1C (stereo unspecified) | -1.4 | -2.0 | 0.3 | 3.4 | 0.5 | -2.0 | x
CN1CCN(c2nnc(-c3ccccc3)c(-c3ccccc3)n2)CC1 | 2.5 | 0.8 | 1.1 | -1.8 | -1.1 | -3.1 | x
O=C(O)Cn1cc(/C=C2/SC(=O)N(CC(=O)N3CCCCCC3)C2=O)c2ccccc21 | 8.0 | 17.0* | 0.5 | 27.1 | 1.3 | 24.0 | >50
Cc1cc(Cl)n2c(nc3ccccc32)c1C#N | 1.1 | u | -18.1 | -16.7 | -2.8 | 0.3 | x
CCOC(=O)N1CCN(c2cc(=O)n(Cc3ccc(F)cc3)c(=O)[nH]2)CC1 | -2.0 | 25.8* | -0.4 | -0.6 | 0.3 | 15.1 | >50
CN1C(=S)SC(N(O)C(=O)Nc2ccccc2)C1(C)C (stereo unspecified) | -1.5 | -1.5 | -0.4 | -1.8 | 0.3 | -6.6 | x
CC#CC(=O)N1CCC(C(=O)Nc2ccc(Oc3ccccc3)nc2)CC1 | x | 17.6* | x | x | x | x | >50
Nc1nc(CSc2nnnn2-c2ccc(Cl)cc2)nc(N2CCOCC2)n1 | -3.6 | 20.0* | -1.2 | -3.5 | 0.0 | 0.0 | >50
CCn1c(=O)cc(N2CCOCC2)[nH]c1=O | -0.9 | 24.3* | 0.0 | -2.4 | 2.7 | 20.2 | >50
Cc1noc(C)c1C(=O)Nc1sc2c(c1C(N)=O)CCC2 | -0.9 | 25.7* | 0.9 | -2.0 | 0.4 | 2.0 | >50
Cn1c(C(=O)N2COCC2(C)C)cc2c(=O)n3ccccc3nc21 | 12.0 | 5.6 | -0.9 | 35.9 | 5.1 | 19.8 | x
CC1(c2nnc(-c3ccncc3)o2)CC(c2ccccc2)=NO1 (stereo unspecified) | x | -1.8 | x | x | x | x | x
CCc1ccc(CNc2ccc3c(c2)ncn3C(C)(C)C)cc1 | x | 17.8* | x | x | x | x | >50
COc1cc(CN(C)Cc2cc(=O)oc3cc(C)c(Cl)cc23)ccc1OC(F)F | x | -2.5 | x | x | x | x | x
Nc1nc(CSc2nc3ccccc3s2)nc(N2CCCCC2)n1 | -1.2 | 35.6* | -1.4 | 1.0 | 0.8 | -0.7 | >50
COc1ccc(CN(C(=O)c2snc(C(N)=O)c2N)C(C(=O)NC(C)(C)C)c2ccco2)cc1 (stereo unspecified) | -4.9 | u | -1.9 | 1.7 | 0.3 | 3.5 | x
O=C(N/N=C(\c1ccccc1)c1cccnc1)c1cc(O)ccc1O | x | -3.0 | x | x | x | x | x
c1c2c(cc3sc(N4CCOCC4)nc13)OCCO2 | 0.1 | 22.8* | -5.5 | -0.5 | 0.3 | 1.8 | >50
Cc1ccc(-n2nnnc2SCc2nc3sc(C)c(C)c3c(=O)[nH]2)cc1 | -20.0 | 0.7 | 1.4 | -51.4 | 1.4 | -1.1 | x
SMILES | Runt-CBFb FRET | RanGTP-Impb inh | TNF death inh | Runt-SMMHC FRET | zVAD death inh | Hck-Nef inh | YIC counter
NS(=O)(=O)c1cccc(NC(=O)CCCNC(=O)c2ccc(Cl)cc2)c1 | x | -1.6 | x | x | x | x | x
Cc1ccccc1/C=N/Nc1ccnc2cc(Cl)ccc12 | -22.8 | 23.4* | -17.0 | -33.7 | 1.0 | 8.3 | >50
O=C(O)Cn1cc(/C=C2\SC(=O)N(c3ccccc3)C2=O)c2ccccc21 | 14.2 | 24.1* | 0.5 | 28.6 | 1.9 | 3.7 | 38.9*
Cc1cccc(OCC(=O)NNc2c3ccccc3nc3ccccc23)c1 | 10.2 | 32.6* | -13.9 | 15.1 | 2.2 | 0.8 | >50
CCOC(=O)CNC(=O)C1CCCN(c2ncccn2)C1 (stereo unspecified) | -0.3 | 20.6* | -1.6 | -0.9 | -0.1 | -0.8 | >50
CC(C)Oc1ccc(/C=N/NC(=O)c2nnn(-c3nonc3N)c2CN(C)c2ccccc2)cc1 | x | 2.7 | x | x | x | x | x
CSc1ncccc1C(=O)OCC(=O)c1cc2ccccc2o1 | -4.0 | 19.4* | -1.8 | 0.0 | -0.1 | 1.1 | >50
COC(=O)C1=CN(Cc2ccc(OC)c(OC)c2)C=C(C(=O)OC)C1c1ccccc1F | x | 28.2* | x | x | x | x | 11.1*
C[C@@H]1CN([C@@H](C)CO)C(=O)c2cc(NS(C)(=O)=O)ccc2O[C@@H](C)CCCCO[C@H]1CN(C)C(=O)Cc1ccccc1 | x | x | x | x | x | x | >50
CCCCN(CCCC)C(=S)NC(=O)c1ccccc1Cl | 0.8 | -2.3 | 0.8 | 6.3 | 0.5 | -2.8 | x
COc1ccc(CNC(=O)C(=O)NCC2OCCN2S(=O)(=O)c2cccs2)cc1 (stereo unspecified) | -2.5 | -2.1 | -0.2 | -0.5 | 5.1 | 0.2 | x
COC(=O)C1=CN(Cc2ccccc2)C=C(C(=O)OC)C1c1ccc(O)c(OC)c1 | x | 28.4* | x | x | x | x | >50
CCC(=O)N(CC(=O)Nc1sc(C)c(C)c1C(N)=O)C1CCCC1 | 1.2 | 21.6* | 0.6 | 2.3 | -0.1 | -32.7 | >50
COc1ccc(-n2c(N)c(C(=O)NCc3ccco3)c3nc4ccccc4nc32)c(OC)c1 | 40.0 | 32.6* | -3.3 | 95.3* | 0.6 | 35.5 | 19.4*
O=S(=O)(Cc1ccc(Cl)cc1)Nc1ccc2c(c1)OCO2 | -1.0 | 19.0* | 2.5 | 28.0 | -1.5 | 2.2 | >50
Cc1cc(C)c2nc(N3CCOCC3)c(C#N)cc2c1 | x | 24.0* | x | x | x | x | 18.7*
N#C/C(=C/c1cn(CC(=O)O)c2ccccc12)C(=O)NCc1ccccc1 | 4.5 | 22.6* | 0.2 | 3.8 | -0.4 | 23.1 | >50
CC1(C)CNC(=O)C=C(c2ccccc2)C1 | -0.1 | 22.9* | 1.2 | 2.3 | 0.6 | 1.9 | >50
CSCC[C@H](NC(=O)Nc1ccc(Oc2ccccc2)cc1)C(=O)O | -2.3 | -2.9 | 2.2 | -0.9 | 0.4 | -3.9 | x
Cc1csc(SCC(=O)Nc2cc(S(=O)(=O)N(C)C)ccc2C)n1 | x | -3.2 | x | x | x | x | x
CCc1ccc(Nc2nc(N)nc(CSc3nc4ccccc4s3)n2)cc1 | -3.8 | 2.6 | -0.2 | -3.0 | 0.9 | 0.5 | x
CC(=O)c1ccc(-c2cccs2)s1 | 78.4* | 18.6* | -1.2 | 142.6* | 3.2 | 38.1 | 28.9*
Cn1c(=O)cc(N2CCCCC2)[nH]c1=O | -2.6 | 19.2* | 1.5 | -0.9 | 0.3 | 3.5 | >50
O=C(O)c1ccc(N2C(=O)/C(=C/C=C/c3ccccc3)SC2=S)cc1 | -2.0 | -0.1 | -2.7 | -6.2 | 35.8 | 16.7 | x
CNc1cc(C)c(C#N)c2nc3ccccc3n12 | x | 8.1 | x | x | x | x | x
NC(=O)c1c(NC(=O)Cn2nc(C(=O)O)c3ccccc3c2=O)sc2c1CCCC2 | -0.9 | 3.1 | -2.0 | -2.9 | 1.0 | 7.1 | x
